Data as given in ChEMBL document CHEMBL1144911, “Synthesis and biological evaluation of 5-substituted derivatives of the potent antiherpes agent (north)-methanocarbathymine” (J Med Chem, 2003).

Assays:
[1] = target: T1, Thymidine kinase, cytosolic (Homo sapiens) (UniProt P04183); conditions: herpes simplex virus
T1 sequence (whole entry): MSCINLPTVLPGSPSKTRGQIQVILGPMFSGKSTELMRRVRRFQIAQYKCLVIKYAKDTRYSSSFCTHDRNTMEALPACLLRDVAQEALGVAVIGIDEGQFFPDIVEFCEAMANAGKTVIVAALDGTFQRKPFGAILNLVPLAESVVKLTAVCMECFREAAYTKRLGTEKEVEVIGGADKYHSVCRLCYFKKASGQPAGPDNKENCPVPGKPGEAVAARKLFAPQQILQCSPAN

[2] = Inhibitory activity against HSV-1-TK transfected osteosarcoma cells; assay type: functional
Method in brief: (§1)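 Osteosarcoma lines (143B-TK⁻ with 0.1 mg/mL 5-BrdU selection; MG-63-hTK1; 143B-TK⁺-HSV1-WT with HAT) grown in MEM/10% FCS. Seeded at 2 × 10³ (143B lines) or 1.5 × 10³ (MG-63) cells/well, exposed to five concentrations over 0.5–500 μM for 4.5 days at 37 °C/5% CO₂. XTT added for 9 h, A450 (ref 750 nm) read against untreated wells. Three independent series in triplicate.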

[3] = Cytotoxic concentration against non transfected osteosarcoma cells non transfected (MG-63-hTK1); assay type: functional
Method in brief: as §1

[4] = Cytotoxic concentration against HSV-1 TK- transfected osteosarcoma cells; assay type: functional; conditions: Human alphaherpesvirus 1
Method in brief: as §1

[5] = Cytotoxic concentration against HSV-1 TK-transfected osteosarcoma cells; assay type: functional; conditions: Human alphaherpesvirus 1
Method in brief: as §1

[6] = system: Human alphaherpesvirus 3; experiment: Minimum cytotoxic concentration that causes alterations of VZV infected Osteosarcoma cell morphology; assay type: functional
[7] = system: Human alphaherpesvirus 3; experiment: Cytotoxic concentration that causes growth inhibition of VZV infected Osteosarcoma cells; assay type: functional
[8] = system: Human alphaherpesvirus 3; experiment: Antiviral activity against YS/R strain of thymidine kinase negative(TK-) Varicella-Zoster Virus (VZV); assay type: functional, organism-based
[9] = system: Human alphaherpesvirus 3; experiment: Effective concentration against TK+ Varicella-Zoster Virus (VZV)YS strain; assay type: functional, organism-based
[10] = system: Human alphaherpesvirus 3; experiment: Effective concentration against TK- Varicella-Zoster Virus (VZV) 07/1 strain; assay type: functional, organism-based
[11] = system: Human alphaherpesvirus 3; experiment: Effective concentration against TK+ Varicella-Zoster Virus (VZV) OKA strain; assay type: functional, organism-based
[12] = Minimum cytotoxic concentration that causes microscopically detectable alterations of cell morphology; assay type: functional
[13] = system: Human alphaherpesvirus 3; experiment: Antiviral activity against YS strain of thymidine kinase positive(TK+) Varicella-Zoster Virus (VZV); assay type: functional, organism-based
[14] = system: Human alphaherpesvirus 3; experiment: Effective concentration against TK- Varicella-Zoster Virus (VZV) YS/R strain; assay type: functional, organism-based
[15] = system: Human alphaherpesvirus 3; experiment: Antiviral activity against 07/1 strain of thymidine kinase negative (TK-) Varicella-Zoster Virus (VZV); assay type: functional, organism-based
[16] = Cytotoxic concentration that produces 50% inhibition of cell growth.; assay type: functional
[17] = system: Human alphaherpesvirus 3; experiment: Antiviral activity against OKA strain of thymidine kinase positive(TK+) Varicella-Zoster Virus (VZV); assay type: functional, organism-based
[18] = system: HFF; experiment: Cytotoxic concentration for 50% inhibition of cell growth of HSV-1 infected HFF cells determined by CPE assay; assay type: functional; conditions: Homo sapiens
[19] = system: HFF; experiment: Inhibitory concentration to reduce Cowpox virus induced cytopathogenic effect by 50% in HFF cells; assay type: functional, cell-based; conditions: Homo sapiens
[20] = system: Thymidine kinase (Herpes simplex virus type 1); experiment: Catalytic turnover constant against HSV-1 thymidine kinase
[21] = Selectivity index calculated as CC50/EC50 in the study of cytopathogenic effect by vaccinia virus; assay type: functional
[22] = organism: Homo sapiens; experiment: Inhibitory concentration required to reduce cowpox virus induced virus plaque reduction (VPR) in human skin fibroblast; assay type: functional, organism-based
[23] = organism: Homo sapiens; experiment: Inhibitory concentration required to reduce HSV-2 induced virus plaque reduction (VPR) in human skin fibroblast; assay type: functional, organism-based
[24] = system: Human alphaherpesvirus 2; experiment: Inhibitory concentration required to reduce HSV-2 induced cytopathogenic effect (CPE) by 50 % in HFF cells; assay type: functional, organism-based; conditions: Human alphaherpesvirus 2, HFF
[25] = system: HFF; experiment: Inhibitory concentration for HSV-2 plaque reduction (VPR) by 50% in HFF cells; assay type: functional, cell-based; conditions: Homo sapiens
[26] = Catalytic rate constant was determined; assay type: ADME
[27] = system: HFF; experiment: Inhibitory concentration for HSV-1 plaque reduction (VPR) by 50% in HFF cells; assay type: functional, cell-based; conditions: Homo sapiens
[28] = system: HFF; experiment: Inhibitory concentration to reduce vaccinia virus induced cytopathogenic effect by 50% in HFF cells; assay type: functional, cell-based; conditions: Homo sapiens
[29] = (§2) Inhibition constant against HSV-1 TK; assay type: functional, herpes simplex virus
[30] = system: HFF; experiment: Concentration to reduce Cowpox virus plaque reduction (VPR) by 50% in HFF cells; assay type: functional, cell-based; conditions: Homo sapiens
[31] = organism: Homo sapiens; experiment: Inhibitory concentration required to reduce vaccinia virus induced virus plaque reduction (VPR) in human skin fibroblast; assay type: functional, organism-based
[32] = system: HFF; experiment: Concentration to reduce vaccinia virus plaque reduction (VPR) by 50% in HFF cells; assay type: functional, cell-based; conditions: Homo sapiens
[33] = system: HFF; experiment: Cytotoxic concentration for 50% inhibition of cell growth of HSV-2 infected HFF cells determined by VPR assay; assay type: functional; conditions: Homo sapiens
Method in brief: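 Run in virus-infected HFF cells within the plaque reduction assay set-up. […] The value was converted from μg/mL to μM.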

[34] = organism: Homo sapiens; experiment: Inhibitory concentration required to reduce cowpox virus induced cytopathogenic effect (CPE) in human skin fibroblast; assay type: functional, organism-based
[35] = Selectivity index calculated as CC50/EC50 in the study of cytopathogenic effect by HSV-1; assay type: functional
[36] = system: HFF; experiment: Cytotoxic concentration for 50% inhibition of cell growth of HSV-1 infected HFF cells determined by VPR assay; assay type: functional; conditions: Homo sapiens
[37] = organism: Homo sapiens; experiment: Inhibitory concentration required to reduce HSV-2 induced cytopathogenic effect in human skin fibroblast; assay type: functional, organism-based
[38] = organism: Homo sapiens; experiment: Inhibitory concentration required to reduce HSV-1 induced cytopathogenic effect (CPE) in human skin fibroblast; assay type: functional, organism-based
[39] = system: HFF; experiment: Cytotoxic concentration for 50% inhibition of cell growth of HSV-2 infected HFF cells determined by CPE assay; assay type: functional; conditions: Homo sapiens
[40] = organism: Homo sapiens; experiment: Cytotoxic concentration that produces 50% growth inhibition of human skin fibroblast in CPE assay; assay type: functional
[41] = organism: Homo sapiens; experiment: Inhibitory concentration required to reduce HSV-1 induced virus plaque reduction (VPR) in human skin fibroblast; assay type: functional, organism-based
[42] = Selectivity index calculated as CC50/EC50 in the VPR assay of HSV-1; assay type: functional
[43] = Selectivity index calculated as CC50/EC50 in the study of VPR assay of vaccinia virus; assay type: functional
[44] = organism: Homo sapiens; experiment: Cytotoxic concentration that produces 50% growth inhibition of human skin fibroblast in VPR assay; assay type: functional
[45] = system: Human alphaherpesvirus 1; experiment: Inhibitory concentration required to reduce HSV-1 induced cytopathogenic effect (CPE) by 50 % in HFF cells; assay type: functional, organism-based, herpes simplex virus; conditions: Human alphaherpesvirus 1, HFF
[46] = organism: Homo sapiens; experiment: Inhibitory concentration required to reduce vaccinia virus induced cytopathogenic effect (CPE) in human skin fibroblast; assay type: functional, organism-based
[47] = Cytotoxic concentration against osteosarcoma cells stably transfected with HSV-1 TK (143B-TK+-HSV-1-WT); assay type: functional; conditions: Human alphaherpesvirus 1
Method in brief: as §1

[48] = as §2; assay type: functional, herpes simplex virus; remark: listed apart in the source
Method in brief: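 Purified HSV-1 TK converts [methyl-³H]thymidine to its monophosphate in 50 mM Tris pH 7.5, 5 mM MgCl₂, 5 mM ATP, 2.5 mg/mL BSA under initial-velocity conditions. Three inhibitor concentrations are used, and apparent Ki is taken from Lineweaver–Burk double-reciprocal plots. Six independent assays.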

[49] = organism: Homo sapiens; experiment: Cytotoxic concentration that produces 50% growth inhibition of human skin fibroblast infected with HSV-1; assay type: functional

Work on `Nc1nc2c(ncn2COC(CO)CO)c(=O)[nH]1` [GANCICLOVIR] yielded a k cat [1] of 0.1 s⁻¹, a CC50 [2] of 75 µM and a CC50 [3] of 300 µM. For the same compound, the CC50 [4] was 200 µM and the CC50 [5] was 75 µM.

With `O=c1[nH]c(=O)n([C@H]2C[C@H](O)[C@@H](CO)O2)cc1/C=C/Br` [BRIVUDINE] the MCC [6] was over 150 µM, the CC50 [7] was over 400 µM and the EC50 [8] was over 150 µM. It also gave an EC50 [9] of 0.008 µM, an EC50 [10] of over 150 µM and an EC50 [11] of 0.005 µM. It also gave an MCC [12] of over 150 µM, an EC50 [13] of 0.008 µM and an EC50 [14] of over 150 µM. For the same compound, the EC50 [15] was over 150 µM, the CC50 [16] was over 400 µM and the EC50 [17] was 0.005 µM.

For `O=c1[nH]c(=O)n([C@H]2C[C@H](O)[C@]3(CO)C[C@H]23)cc1Br`, the MCC [6] was over 50 µM, the CC50 [18] was over 315 µM and the CC50 [7] was over 200 µM. For the same compound, the EC50 [19] was 36.3 µM, the EC50 [8] was 4 µM and the EC50 [9] was 0.2 µM. It also gave a k cat [20] of 0.15 s⁻¹, an EC50 [10] of over 20 µM and an SI [21] of over 156. It also gave an EC50 [22] of 10.7 µM, an EC50 [23] of 0.378 µM and a CC50 [3] of 330 µM. For the same compound, the EC50 [11] was 0.2 µM, the MCC [12] was over 50 µM and the EC50 [24] was 2.2 µM. The EC50 [25] was 0.378 µM, the k cat [26] was 0.15 s⁻¹ and the EC50 [27] was 0.095 µM. For the same compound, the EC50 [13] was 0.2 µM, the EC50 [28] was 2.01 µM and the EC50 [14] was 4 µM. For the same compound, the Ki [29] was 69.8 µM, the EC50 [30] was 10.7 µM and the EC50 [31] was 8.19 µM. The EC50 [32] was 8.19 µM, the CC50 [33] was over 315 µM and the EC50 [34] was 36.3 µM. It also gave an SI [35] of over 256, a CC50 [36] of over 315 µM and an EC50 [37] of 2.2 µM. For the same compound, the EC50 [38] was 1.23 µM, the CC50 [39] was over 315 µM and the CC50 [40] was over 315 µM. The EC50 [41] was 0.095 µM, the SI [42] was over 3320 and the SI [43] was over 38. For the same compound, the CC50 [44] was over 315 µM, the EC50 [15] was over 20 µM and the CC50 [16] was over 200 µM. The EC50 [45] was 1.23 µM, the EC50 [17] was 0.2 µM and the EC50 [46] was 2.01 µM. For the same compound, the CC50 [47] was 150 µM.

Compound `O=c1[nH]c(=O)n([C@H]2C[C@H](O)[C@]3(CO)C[C@H]23)cc1/C=C/Br` has an MCC [6] of over 5 µM, a CC50 [18] of over 291 µM and a CC50 [7] of over 200 µM. For the same compound, the EC50 [8] was over 5 µM, the EC50 [9] was 0.007 µM and the k cat [20] was 0.07 s⁻¹. The EC50 [10] was over 5 µM, the EC50 [11] was 0.005 µM and the MCC [12] was over 5 µM. The Ki [48] was 62.9 µM, the EC50 [24] was over 291 µM and the k cat [26] was 0.07 s⁻¹. The EC50 [13] was 0.007 µM, the EC50 [14] was over 5 µM and the EC50 [37] was over 291 µM. The EC50 [38] was 6.41 µM, the CC50 [39] was over 291 µM and the CC50 [40] was over 291 µM. The EC50 [15] was over 5 µM, the CC50 [16] was over 200 µM and the EC50 [45] was 6.41 µM. It also gave an EC50 [17] of 0.005 µM.

Work on `Cc1cn([C@H]2C[C@H](O)[C@]3(CO)C[C@H]23)c(=O)[nH]c1=O` [(NORTH)-METHANOCARBATHYMIDINE] yielded a CC50 [18] of over 396 µM, a CC50 [49] of over 396 µM and an EC50 [23] of 0.47 µM. For the same compound, the EC50 [24] was 0.35 µM, the EC50 [25] was 0.47 µM and the EC50 [27] was 0.04 µM. For the same compound, the Ki [29] was 16.1 µM, the CC50 [33] was over 79 µM and the CC50 [36] was over 79 µM. For the same compound, the EC50 [37] was 0.35 µM, the EC50 [38] was 0.12 µM and the CC50 [39] was over 396 µM. The EC50 [41] was 0.04 µM, the CC50 [44] was over 79 µM and the EC50 [45] was 0.12 µM.
